Compounds with a hit are over-represented: about 3.5% of the library has one in this group of screens.
MrgX1 PAM: allosterically activates human MrgX1 receptor signaling; AID 588675; Q96LB2; hit rate 0.63% among 310,000; B-score at 10 µM; MrgX1-HEK293, Fluo-4 calcium flux, FDSS; hits give high values;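 active means plate-corrected calcium response at least 3 library SD above typical, normal starting fluorescence, not activating the receptor alone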;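 further: compound read alongside a low EC10 to EC30 dose of BAM8-22 agonist; peak minus trough fluorescence over baseline measured at the second addition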
Target sequence (Q96LB2 whole entry, looked up): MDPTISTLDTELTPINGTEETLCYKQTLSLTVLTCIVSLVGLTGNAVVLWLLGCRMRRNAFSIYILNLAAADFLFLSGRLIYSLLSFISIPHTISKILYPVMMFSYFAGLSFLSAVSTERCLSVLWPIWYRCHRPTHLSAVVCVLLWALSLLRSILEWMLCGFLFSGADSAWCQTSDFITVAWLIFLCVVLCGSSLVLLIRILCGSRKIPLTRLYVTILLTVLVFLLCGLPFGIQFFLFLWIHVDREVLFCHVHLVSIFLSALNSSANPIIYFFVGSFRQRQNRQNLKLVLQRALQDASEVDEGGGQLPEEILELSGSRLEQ
RGS4 inh: inhibitors of human RGS4 | hit rate 0.45% among 310,000 | AID 463165 | HEK293 M3R/RGS4 inducible, Fluo-4 calcium flux; hits give high values; triggered by carbachol at its EC20 | P49798 | B-score at 10 µM;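 active means B-score, a plate-corrected calcium signal, over three deviations above library mean, with baseline fluorescence within five deviations of library mean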;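 further: RGS4 expression induced by doxycycline in cells with stable M3 receptor; B-score is computed from the integrated fluorescence ratio over baseline after carbachol; higher B-score means a larger calcium signal and so more RGS4 inhibition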
Target sequence (P49798 whole entry, looked up): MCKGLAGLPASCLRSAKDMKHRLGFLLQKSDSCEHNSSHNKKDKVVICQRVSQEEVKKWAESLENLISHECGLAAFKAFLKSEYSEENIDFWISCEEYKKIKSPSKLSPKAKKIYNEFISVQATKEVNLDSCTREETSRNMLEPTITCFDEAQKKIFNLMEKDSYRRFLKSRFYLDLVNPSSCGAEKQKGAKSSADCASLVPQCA
MrgX1 agonist: activates human MrgX1 receptor signaling. hit rate 0.44% among 310,000. B-score at 10 µM. MrgX1-HEK293 cells, Fluo-4 calcium fluorescence, agonist mode; hits give high values. AID 588627;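 active means calcium response B-score plate-corrected fluorescence ratio at least 3 library SD, with starting fluorescence B-score inside 5 SD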
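Material: MrgX1-expressing HEK293 cells; input: 15,000 cells per well; doses: test compound given as first of three sequential additions; schedule: overnight plating before 1 h dye loading; technique: Fluo-4 NW calcium-flux fluorescence, kinetic read; evaluation: baseline-normalised fluorescence change ratio, B-scored; control set: plate-wise positive and negative controls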
RGS4 act: potentiators or activators of RGS4 | HEK293 M3R/inducible RGS4, carbachol calcium flux Fluo4; hits give low values | B-score at 10 µM | hit rate 0.92% among 310,000 | AID 463111;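 active means B-score of the integrated calcium signal more than 4 SD below the library mean, with starting fluorescence not abnormally high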;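 further: negative B-score means reduced calcium response which marks RGS4 activation or potentiation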
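test system = HEK293 cells with stable M3R and inducible RGS4 | schedule = recording 10 s baseline at 1 Hz, 100 s post-agonist | technique = Fluo4-AM (2 µM) calcium-flux fluorescence, kinetic read | measure = Agonist-evoked peak-minus-minimum fluorescence over baseline, integrated ratio, B score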
MrgX1 antagonist: blocks BAM8-22 activation of human MrgX1 receptor; AID 588676; hit rate 1.3% among 310,000; MRGX1-HEK293 calcium flux, Fluo-4, BAM8-22 antagonism; hits give low values; B-score at 10 µM; Q96LB2;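 active means calcium-response B-score plate-corrected more than 3 library SD below zero, starting fluorescence within 5 deviations, no agonist response on first addition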;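 further: peak minus trough fluorescence over baseline after final BAM8-22 challenge near maximal dose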
MrgX1 antag conf: confirmation of human MrgX1 receptor antagonists; hit rate 19% among 2,300; remaining BAM8-22 calcium response % of control (hits give low values), % at 10 µM; MrgX1-HEK293, BAM8-22 calcium flux, Fluo-4; hits give low values; AID 602420; shares compounds with MrgX1 antagonist;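 active means remaining agonist calcium response no higher than 100% minus 3 SD of agonist-only control wells, with starting fluorescence near control levels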;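 further: agonist BAM8-22 given at a near maximal EC90 to ECmax level; peak minus minimum fluorescence divided by baseline after agonist addition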
HEK293 Ca flux: activity in parental HEK293 cells lacking MrgX1. Fluo-4 calcium fluorescence, FDSS. shares compounds with MrgX1 antagonist. hit rate 2% among 4,000. fluorescence ratio F(max-min)/F0 at 10 µM;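 active means duplicate-averaged calcium fluorescence ratio at least three times the standard deviation of buffer wells, a nonspecific response in parental cells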
HEK293 Ca counter: MrgX1 allosteric activator counter-screen hit in parental HEK293 cells | hit rate 0.4% among 4,000 | fluorescence ratio F(max-min)/F0 at 10 µM | parental HEK293 calcium flux, Fluo-4 fluorescence ratio; hits give high values | AID 624114 | shares compounds with MrgX1 antagonist;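 active means calcium fluorescence ratio, averaged over duplicates, at least 3 SD of the buffer-well ratio, meaning a nonspecific response in receptor-free cells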;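 further: untransfected parental HEK293 lacking MrgX1 used as counterscreen for MrgX1 allosteric activators; fluorescence change taken during the second addition on a kinetic imager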
HEK293 Ca cntr2: MrgX1 activator counter-screen hit in parental HEK293 cells; fluorescence ratio F(max-min)/F0 at 10 µM; Fluo-4 calcium fluorescence (FDSS); hits give high values; hit rate 8.7% among 4,000; AID 624115; shares compounds with MrgX1 antagonist;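 active means calcium fluorescence ratio at least three times the spread of buffer wells, meaning a non-specific response in parental cells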
Numbers without * were called inactive; i = inactive; . = no result given.

SMILES	MrgX1 PAM	RGS4 inh	MrgX1 agonist	RGS4 act	MrgX1 antagonist	MrgX1 antag conf	HEK293 Ca flux	HEK293 Ca counter	HEK293 Ca cntr2
CN1CCN(C2CCCCCC2)CC1	i	i	i	i	-5.3*	i	i	i	i
CC(C)n1c(NCc2cc(Cl)ccc2O)nc2ccccc21	i	i	i	i	-7.1*	i	i	i	i
COc1ccc(NC(=O)CCCC(=O)NCCc2ccc(OC)c(OC)c2)cc1	i	i	i	i	i	.	.	.	.
O=C(CSc1nc(-c2ccc(F)cc2)cs1)N1CCOCC1	i	i	i	i	-9.2*	i	i	i	i
CCN1CCCC1CNC(=O)C(=O)NC(C)c1ccccc1 (configuration not stated)	i	i	i	i	i	.	.	.	.
Cn1cnnc1SCCC(=O)Nc1ccc(Cl)cc1	i	i	i	i	-5.8*	i	i	i	i
c1ccc(-c2nnc(SCC3CCCCO3)nc2-c2ccccc2)cc1 (configuration not stated)	i	i	i	i	i	.	.	.	.
COc1ccc(-c2csc(NC(=O)Cc3ccccc3F)n2)cc1OC	i	i	i	i	-6.1*	78%*	i	i	i
O=C(O)c1ccccc1NS(=O)(=O)c1cccc(-n2sc3ccccc3c2=O)c1	i	i	i	i	-6.3*	44%*	i	i	i
COCCNC(=O)c1ccc(C)cc1C	i	i	i	i	-5.3*	73%*	i	i	i
Cc1cccc(NC(=O)c2ccc(C)c(S(=O)(=O)N3CCCCC3)c2)n1	i	i	i	i	i	.	.	.	.
O=[N+]([O-])c1c(Nc2cccc(O)c2)cc(Cl)c2nonc12	i	i	i	i	-11*	i	i	i	i
Cc1ccc(S(=O)(=O)N2CCC(=O)N(C(COCc3cccc(C)c3)Cc3ccccc3)CC2)cc1 (configuration not stated)	i	i	i	i	i	.	.	.	.
S=C(NCc1cccs1)Nc1cccc(Cl)c1	i	i	i	i	-5.1*	i	i	i	i
N#Cc1cc2c(=O)n3ccccc3nc2n(Cc2ccco2)c1=NC(=O)c1ccco1	i	i	i	i	-4.8*	83%*	i	i	i
O=C(CCN1CCN(C/C=C/c2ccccc2)CC1)Nc1ccccc1	i	i	i	i	i	.	.	.	.
CC(=O)Nc1ccc(NC(=O)CC(C)n2ccnc2)cc1 (configuration not stated)	i	i	i	i	-7*	i	i	i	i
COc1ccc(-c2[nH]ncc2-c2csc(C)n2)c(O)c1	i	i	i	i	i	.	.	.	.
Cc1ccc(N(CC(=O)NC2CCCC2)C(=O)CNC(=O)c2cccs2)c(C)c1	i	i	i	i	i	.	.	.	.
CC1(C)Oc2ccc3ccc(=O)oc3c2/C(=C/Nc2ccccc2)C1=O	i	i	i	i	i	.	.	.	.
COc1cccc(CNC(=O)Cn2cccc2)c1	i	i	i	i	-9.8*	81%*	i	i	i
C/C(=N\NC(=O)c1ccc(Cn2cc(Br)cn2)o1)c1cccc(NC(=O)C(C)C)c1	i	i	i	i	i	.	.	.	.
